Consider 6 molecules from ChEMBL document CHEMBL1255487, “Preclinical evaluation of the antifolate QN254, 5-chloro- N'6'-(2,5-dimethoxy-benzyl)-quinazoline-2,4,6-triamine, as an antimalarial drug candidate” (Antimicrob Agents Chemother, 2010).

Data set [1] is described as follows: Binding affinity to wild type Plasmodium falciparum DHFR by competitive binding assay.
Data set [2] can be described thus: Binding affinity to recombinant Plasmodium falciparum V1/S DHFR S108N, N51I, C59R, I164L mutant by competitive binding assay. Further details: species or system V1S.
Data set [3] is described as follows: Selectivity ratio of Ki for human recombinant DHFR to Ki for wild type Plasmodium falciparum DHFR.
In data set [4] the test system is Plasmodium falciparum. The data set can be described thus: Selectivity ratio of Ki for recombinant Plasmodium falciparum V1/S DHFR S108N, N51I, C59R, I164L mutant to Ki for wild type Plasmodium falciparum DHFR.
Data set [5] has as its target T1, Dihydrofolate reductase (Homo sapiens, UniProt P00374).
T1 sequence (P00374 whole entry): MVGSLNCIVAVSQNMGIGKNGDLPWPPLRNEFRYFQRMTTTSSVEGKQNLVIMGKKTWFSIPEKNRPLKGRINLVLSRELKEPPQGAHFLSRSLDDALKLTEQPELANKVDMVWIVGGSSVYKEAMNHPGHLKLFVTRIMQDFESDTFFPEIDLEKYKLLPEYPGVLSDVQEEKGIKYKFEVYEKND
Put plainly: Binding affinity to human recombinant DHFR expressed in Escherichia coli BL21(DE3) by competitive binding assay.

The subject of data set [6] is Mus musculus. The data set can be described thus: Toxicity in NMRI mice (Mus musculus) infected with Plasmodium berghei ANKA at 100 mg/kg, perorally administered as single dose measured up to 30 days postinfection. In kind it is organism-based. The arrangement: dose 100 mg/kg, route oral. Conditions: in vivo, po, 720 h.
In data set [7] the test system is Plasmodium berghei. Put plainly: Antimalarial activity against Plasmodium berghei ANKA infected in NMRI mice (Mus musculus) assessed as reduction in parasitemia at 3 times 30 mg/kg, perorally measured on day 3 postinfection. In kind it is functional. The arrangement: scale not given: the % may be the effect or the level left. Conditions: route oral. Put shortly: (§1)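 P. berghei ANKA given intravenously to groups of 5 female NMRI mice (20–22 g): 0.2 ml of 1 × 10^8 parasitized erythrocytes/ml from a donor mouse. Oral dosing in 0.5% carboxymethyl cellulose. Parasitemia counted by microscopy. Activity is the control-minus-treated parasitemia difference, expressed as percent of untreated controls.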

In data set [8] the test system is Plasmodium berghei. Put plainly: Antimalarial activity against Plasmodium berghei ANKA infected in NMRI mice (Mus musculus) assessed as reduction in parasitemia at 100 mg/kg, perorally administered as single dose measured on day 3 postinfection. In kind it is functional. The arrangement: scale not given: the % may be the effect or the level left. Conditions: route oral. A digest of the protocol: as §1

The test system of data set [9] is Plasmodium berghei. Put plainly: Antimalarial activity against Plasmodium berghei ANKA infected in NMRI mice (Mus musculus) assessed as cure rate at 3 times 30 mg/kg, perorally measured […]. The data set is classed as functional. Conditions: route oral. A digest of the protocol: (§2)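 Female NMRI mice (20–22 g), 5 per group, infected intravenously with 0.2 ml of 1 × 10^8 parasitized erythrocytes/ml from a fresh donor mouse. Compound suspended in 0.5% carboxymethyl cellulose and given orally. Survival followed to day 30 post-infection; an animal was scored cured if it survived to day 30 without parasites.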

Data set [10] has as its system Plasmodium berghei. Put plainly: Antimalarial activity against Plasmodium berghei ANKA infected in NMRI mice (Mus musculus) assessed as mean survival time at 3 times 30 mg/kg, perorally. The data set is classed as functional. Conditions: route oral. A digest of the protocol:
(§3)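 Infection: 5 female NMRI mice (20–22 g) per group, inoculated intravenously with 0.2 ml of donor blood at 1 × 10^8 parasitized erythrocytes/ml. Oral administration in 0.5% carboxymethyl cellulose. Survival time recorded up to 30 days after infection and averaged per group.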

The test system of data set [11] is Plasmodium berghei. The data set can be described thus: Antimalarial activity against Plasmodium berghei ANKA infected in NMRI mice (Mus musculus) assessed as cure rate at 100 mg/kg, perorally administered as single dose measured on […]. The data set is classed as functional. Conditions: route oral. Put shortly:
as §2

Data set [12] concerns Mus musculus. Put plainly: Toxicity in NMRI mice (Mus musculus) infected with Plasmodium berghei ANKA at 3 times 30 mg/kg, perorally measured up to 30 days postinfection. In kind it is organism-based. The arrangement: dose 30 mg/kg, route oral. Conditions: in vivo, po, 720 h.
In data set [13] the test system is Plasmodium falciparum. The data set can be described thus: Antimalarial activity against pyrimethamine-resistant Plasmodium falciparum clinical isolate harboring S108N, N51I mutation in DHFR assessed as decrease in parasitaemia. In kind it is functional, organism-based. Put shortly:
(§4)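 P. falciparum grown in RPMI 1640 with 10% (v/v) human serum, 25 mM bicarbonate, 2 mM glutamine, 25 mM HEPES, 5 nM para-aminobenzoic acid and 23 nM folic acid. Parasites exposed to a concentration series. Read-out is [3H]hypoxanthine incorporation into nucleic acid. IC50 taken from non-linear regression of the dose–response curve.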

The subject of data set [14] is Plasmodium falciparum. Put plainly: Antimalarial activity against pyrimethamine-resistant Plasmodium falciparum clinical isolate harboring S108N, C59R mutation in DHFR assessed as decrease in parasitaemia. In kind it is functional, organism-based. Put shortly: as §4
The subject of data set [15] is Plasmodium falciparum. Put plainly: Antimalarial activity against pyrimethamine-resistant Plasmodium falciparum clinical isolate harboring S108N, N51I, C59R mutation in DHFR assessed as decrease in parasitaemia. In kind it is functional, organism-based. Put shortly: as §4
For data set [16], the system named is Plasmodium falciparum. Put plainly: Antimalarial activity against pyrimethamine-resistant Plasmodium falciparum V1/S harboring S108N, N51I, C59R, I164L mutation in DHFR assessed as decrease in parasitaemia. In kind it is functional, organism-based. Conditions: V1S.
Data set [17] deals with Plasmodium berghei. Put plainly: Antimalarial activity against Plasmodium berghei ANKA infected in perorally dosed NMRI mice (Mus musculus) assessed as reduction in parasitemia administered as single dose measured on day 3 postinfection. Conditions: for ED50 / ED90: po, 72 h. In kind it is functional.
The test system of data set [18] is Plasmodium berghei. The data set can be described thus: Antimalarial activity against Plasmodium berghei ANKA infected in NMRI mice (Mus musculus) assessed as survival rate at 100 mg/kg, perorally administered as single dose. In kind it is functional. Conditions: route oral. Put shortly: as §3

For `CC1(C)N=C(N)N=C(N)N1c1ccc(Cl)cc1` [CYCLOGUANIL], the results for the Ki in [1] and in [2] were 1.51 nM and 454 nM, respectively.
With `CC1(C)N=C(N)N=C(N)N1OCCCOc1cc(Cl)c(Cl)cc1Cl`, the inhibition constant (Ki) (commonly a measure of affinity in units of concentration, obtained from inhibition or displacement) in data set [1] was determined as 0.5 nM; in [2], 1.9 nM; in data set [5], 7.7 nM. Further, the figures for the Ratio Ki in [3] and in [4] were 15 and 1.8, respectively.
In the case of `OC(c1cc(C(F)(F)F)nc2c(C(F)(F)F)cccc12)C1CCCCN1` (stereo unspecified) [MEFLOQUINE], the Activity was 0% in data set [6]; 99.8% in [7]; 99.6% in data set [8]; 0% in data set [9]; 0% in [11]; 0% in data set [12]. For the same molecule, the Survival in data set [10] amounted to 14.3 days.
Take `CCc1nc(N)nc(N)c1-c1ccc(Cl)cc1` [PYRIMETHAMINE]: the Ki came out at 0.59 nM in [1] and 385 nM in data set [2]. Also, the 50% inhibitory concentration (IC50) – broadly, the concentration that inhibits the measured activity by half – in data set [13] worked out at 371 nM; in data set [14], 371 nM; in [15], 778 nM; in data set [16] it was 3690 nM.
Regarding `C[C@H]1[C@H](OC(=O)CCC(=O)O)O[C@@H]2O[C@@]3(C)CC[C@H]4[C@H](C)CC[C@@H]1[C@@]24OO3` [ARTESUNATE], the Activity in data set [6] is given as 0%; in data set [7], 98.7%; in data set [8], 98%; in data set [9], 0%; in data set [11] it was 0%; in [12] it was 0%. Besides, the ED50 (as a rule, the dose that gives a 50% effect, or the effect in half of the subjects) in [17] is 5.9 mg/kg. For the same molecule, in data set [17], the ED90 worked out at 20.5 mg/kg. For the same molecule, the Survival was found to be 7 days in data set [18] and 12.2 days in data set [10].
As to `CCN(CC)CCCC(C)Nc1ccnc2cc(Cl)ccc12` (stereo unspecified) [CHLOROQUINE], the Activity in [6] came out at 0%; in data set [7], 98.8%; in data set [8], 89%; in data set [9] it was 0%; in [11], 0%; in data set [12] it was 0%. Moreover, the inhibition entry in data set [17] was “Dose dependent effect”. The median effective dose (ED50) in data set [17] is 1.9 mg/kg. In addition, in data set [17], the ED90 turned out to be 4.2 mg/kg. In addition, the Survival in [18] stood at 25.5 days; in data set [10], 22.1 days.
